Laboratory results taken from ChEMBL document CHEMBL3045677, “Sulfonamide-1,2,4-thiadiazole derivatives as antifungal and antibacterial agents: synthesis, biological evaluation, lipophilicity, and conformational studies” (2010).
In brackets after ≈: the same amount, converted by molar mass.

Key:
Fulvia fulva = assay: Antifungal activity against Passalora fulva TK5318 at 28 degC measured after 72 hr by microdilution method; assay type: functional; details: TK5318, 72 h
Method in brief: (§1)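 Fungi were kept on malt agar at 4 °C. Spores were washed off with sterile 0.85% saline containing 0.1% Tween 80 and adjusted to about 1.0×10⁵ per well. Compounds were dissolved in DMSO (1 mg/ml stock) and serially diluted in malt broth with inoculum in 96-well plates, 72 h at 28 °C, for MIC. MFC came from subculture into fresh broth for a further 72 h at 28 °C.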

Aspergillus versicolor = assay: Antifungal activity against Aspergillus versicolor ATCC 11730 at 28 degC measured after 72 hr by microdilution method; assay type: functional; details: ATCC 11730, 72 h; method in brief: as §1
Aspergillus flavus = assay: Antifungal activity against Aspergillus flavus ATCC 9643 at 28 degC measured after 72 hr by microdilution method; assay type: functional; details: ATCC 9643, 72 h; method in brief: as §1
Aspergillus niger = assay: Antifungal activity against Aspergillus niger ATCC 6275 at 28 degC measured after 72 hr by microdilution method; assay type: functional; details: ATCC 6275, 72 h; method in brief: as §1
Trichoderma viride = assay: Antifungal activity against Hypocrea rufa IAM 5061 at 28 degC measured after 72 hr by microdilution method; assay type: functional; details: IAM 5061, 72 h; method in brief: as §1
Aspergillus fumigatus = assay: Antifungal activity against plant isolate Aspergillus fumigatus at 28 degC measured after 72 hr by microdilution method; assay type: functional; method in brief: as §1
Penicillium ochrochloron = assay: Antifungal activity against Penicillium ochrochloron ATCC 9112 at 28 degC measured after 72 hr by microdilution method; assay type: functional; details: ATCC 9112, 72 h; method in brief: as §1
Talaromyces funiculosus = assay: Antifungal activity against Talaromyces funiculosus ATCC 36839 at 28 degC measured after 72 hr by microdilution method; assay type: functional; details: ATCC 36839, 72 h; method in brief: as §1
Listeria monocytogenes [1] = assay: Antibacterial activity against Listeria monocytogenes NCTC 7973 at […] degC measured after 72 hr by microdilution method; assay type: functional; details: NCTC 7973, 72 h
Method in brief: (§2)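 Bactericidal endpoint: after the 24 h broth microdilution (1.0×10⁴ CFU per well, LB broth, […] °C), wells were serially subcultured into plates of fresh broth and incubated a further 72 h. MBC was the lowest concentration with no visible growth, taken as 99.5% killing of the original inoculum.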

Proteus mirabilis [2] = assay: Antibacterial activity against Proteus mirabilis at […] degC measured after 72 hr by microdilution method; assay type: functional; method in brief: as §2
Salmonella typhimurium [3] = assay: Antibacterial activity against Salmonella enterica subsp. enterica serovar TyphimuriumATCC 13311 at […] degC measured after 72 hr by microdilution method; assay type: functional, Salmonella enterica subsp. enterica serovar Typhimurium; details: ATCC 13311, 72 h; method in brief: as §2
Pseudomonas aeruginosa [4] = assay: Antibacterial activity against Pseudomonas aeruginosa ATCC 27853 at […] degC measured after 72 hr by microdilution method; assay type: functional; details: ATCC 27853, 72 h; method in brief: as §2
Escherichia coli [5] = assay: Antibacterial activity against Escherichia coli ATCC 35210 at […] degC measured after 72 hr by microdilution method; assay type: functional; details: ATCC 35210, 72 h; method in brief: as §2
Staphylococcus aureus [6] = assay: Antibacterial activity against Staphylococcus aureus ATCC 6538 at […] degC measured after 72 hr by microdilution method; assay type: functional; details: ATCC 6538, 72 h; method in brief: as §2
Micrococcus flavus [7] = assay: Antibacterial activity against Micrococcus flavus ATCC 10240 at […] degC measured after 72 hr by microdilution method; assay type: functional; details: ATCC 10240, 72 h; method in brief: as §2
Bacillus cereus [8] = assay: Antibacterial activity against clinical isolate Bacillus cereus at […] degC measured after 72 hr by microdilution method; assay type: functional; method in brief: as §2
Listeria monocytogenes [9] = assay: Antibacterial activity against Listeria monocytogenes NCTC 7973 at […] degC measured after 24 hr by microdilution method; assay type: functional; details: NCTC 7973, 24 h
Method in brief: (§3)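 Bacteria suspended in sterile saline at 1.0×10⁵ CFU/ml and added at 1.0×10⁴ CFU per well to LB broth with compound (1 mg/ml) in 96-well plates. Incubated 24 h at […] °C. MIC was the lowest concentration without visible growth under a binocular microscope. OD 655 nm was read against a blank and a positive control.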

Salmonella typhimurium [10] = assay: Antibacterial activity against Salmonella enterica subsp. enterica serovar Typhimurium ATCC 13311 at […] degC measured after 24 hr by microdilution method; assay type: functional; details: ATCC 13311, 24 h; method in brief: as §3
Pseudomonas aeruginosa [11] = assay: Antibacterial activity against Pseudomonas aeruginosa ATCC 27853 at […] degC measured after 24 hr by microdilution method; assay type: functional; details: ATCC 27853, 24 h; method in brief: as §3
Proteus mirabilis [12] = assay: Antibacterial activity against Proteus mirabilis at […] degC measured after 24 hr by microdilution method; assay type: functional; method in brief: as §3
Escherichia coli [13] = assay: Antibacterial activity against Escherichia coli ATCC 35210 at […] degC measured after 24 hr by microdilution method; assay type: functional; details: ATCC 35210, 24 h; method in brief: as §3
Staphylococcus aureus [14] = assay: Antibacterial activity against Staphylococcus aureus ATCC 6538 at […] degC measured after 24 hr by microdilution method; assay type: functional; details: ATCC 6538, 24 h; method in brief: as §3
Bacillus cereus [15] = assay: Antibacterial activity against clinical isolate Bacillus cereus at […] degC measured after 24 hr by microdilution method; assay type: functional; method in brief: as §3
Micrococcus flavus [16] = assay: Antibacterial activity against Micrococcus flavus ATCC 10240 at […] degC measured after 24 hr by microdilution method; assay type: functional; details: ATCC 10240, 24 h; method in brief: as §3

SMILES | MFC (Fulvia fulva) [µM] | MIC (Fulvia fulva) [µM] | MFC (Aspergillus versicolor) [µM] | MIC (Aspergillus versicolor) [µM] | MFC (Aspergillus flavus) [µM] | MIC (Aspergillus flavus) [µM] | MFC (Aspergillus niger) [µM] | MIC (Aspergillus niger) [µM] | MFC (Trichoderma viride) [µM] | MIC (Trichoderma viride) [µM] | MFC (Aspergillus fumigatus) [µM] | MIC (Aspergillus fumigatus) [µM] | MFC (Penicillium ochrochloron) [µM] | MIC (Penicillium ochrochloron) [µM] | MFC (Talaromyces funiculosus) [µM] | MIC (Talaromyces funiculosus) [µM] | MBC (Listeria monocytogenes [1]) [µM] | MBC (Proteus mirabilis [2]) [µM] | MBC (Salmonella typhimurium [3]) [µM] | MBC (Pseudomonas aeruginosa [4]) [µM] | further results
COc1cc(Cc2nnc(Nc3ccc(C(F)(F)F)cc3)s2)c(S(=O)(=O)N2CCCC2)cc1OC | 75.6 (≈ 40 µg/mL) | 18.9 (≈ 9.99 µg/mL) | 37.8 (≈ 20 µg/mL) | 18.9 (≈ 9.99 µg/mL) | 37.8 (≈ 20 µg/mL) | 18.9 (≈ 9.99 µg/mL) | 37.8 (≈ 20 µg/mL) | 18.9 (≈ 9.99 µg/mL) | 18.9 (≈ 9.99 µg/mL) | 9.5 (≈ 5.02 µg/mL) | 37.8 (≈ 20 µg/mL) | 18.9 (≈ 9.99 µg/mL) | 37.8 (≈ 20 µg/mL) | 18.9 (≈ 9.99 µg/mL) | 37.8 (≈ 20 µg/mL) | 18.9 (≈ 9.99 µg/mL) | 18.9 (≈ 9.99 µg/mL) | 37.8 (≈ 20 µg/mL) | 18.9 (≈ 9.99 µg/mL) | 18.9 (≈ 9.99 µg/mL) | MBC (Escherichia coli [5]): 37.8 µM (≈ 20 µg/mL); MBC (Staphylococcus aureus [6]): 18.9 µM (≈ 9.99 µg/mL); MBC (Micrococcus flavus [7]): 37.8 µM (≈ 20 µg/mL); MBC (Bacillus cereus [8]): 18.9 µM (≈ 9.99 µg/mL); MIC (Listeria monocytogenes [9]): 18.9 µM (≈ 9.99 µg/mL); MIC (Salmonella typhimurium [10]): 9.5 µM (≈ 5.02 µg/mL); MIC (Pseudomonas aeruginosa [11]): 9.5 µM (≈ 5.02 µg/mL); MIC (Proteus mirabilis [12]): 18.9 µM (≈ 9.99 µg/mL); MIC (Escherichia coli [13]): 18.9 µM (≈ 9.99 µg/mL); MIC (Staphylococcus aureus [14]): 9.5 µM (≈ 5.02 µg/mL); MIC (Bacillus cereus [15]): 9.5 µM (≈ 5.02 µg/mL); MIC (Micrococcus flavus [16]): 18.9 µM (≈ 9.99 µg/mL)
COc1cc(Cc2nnc(Nc3ccccc3)s2)c(S(=O)(=O)N(C)C)cc1OC | 23 (≈ 9.99 µg/mL) | 11.5 (≈ 5 µg/mL) | 23 (≈ 9.99 µg/mL) | 11.5 (≈ 5 µg/mL) | 46 (≈ 20 µg/mL) | 23 (≈ 9.99 µg/mL) | 46 (≈ 20 µg/mL) | 23 (≈ 9.99 µg/mL) | 23 (≈ 9.99 µg/mL) | 11.5 (≈ 5 µg/mL) | 46 (≈ 20 µg/mL) | 11.5 (≈ 5 µg/mL) | 46 (≈ 20 µg/mL) | 23 (≈ 9.99 µg/mL) | 23 (≈ 9.99 µg/mL) | 11.5 (≈ 5 µg/mL) | 92 (≈ 40 µg/mL) | 46 (≈ 20 µg/mL) | 92 (≈ 40 µg/mL) | 46 (≈ 20 µg/mL) | MBC (Escherichia coli [5]): 46 µM (≈ 20 µg/mL); MBC (Staphylococcus aureus [6]): 92 µM (≈ 40 µg/mL); MBC (Micrococcus flavus [7]): 17.5 µM (≈ 7.6 µg/mL); MBC (Bacillus cereus [8]): 46 µM (≈ 20 µg/mL); MIC (Listeria monocytogenes [9]): 46 µM (≈ 20 µg/mL); MIC (Salmonella typhimurium [10]): 46 µM (≈ 20 µg/mL); MIC (Pseudomonas aeruginosa [11]): 46 µM (≈ 20 µg/mL); MIC (Proteus mirabilis [12]): 46 µM (≈ 20 µg/mL); MIC (Escherichia coli [13]): 46 µM (≈ 20 µg/mL); MIC (Staphylococcus aureus [14]): 46 µM (≈ 20 µg/mL); MIC (Bacillus cereus [15]): 23 µM (≈ 9.99 µg/mL); MIC (Micrococcus flavus [16]): 11.5 µM (≈ 5 µg/mL)
